The source made the active and inactive calls. No cut-off for these calls is given here.

This is an account of results in ChEMBL document CHEMBL4673255, “Acylated 1H-1,2,4-Triazol-5-amines Targeting Human Coagulation Factor XIIa and Thrombin: Conventional and Microscale Synthesis, Anticoagulant Properties, and Mechanism of Action” (J Med Chem, 2020).

For series [1], the system named is Plasma. The experiment in a line: Antiplatelet activity in […] assessed as inhibition of MDA-MB-231-induced platelet aggregation at 10 uM by light transmission aggregometry. The series is classed as functional. As to conditions: Homo sapiens.
Series [2] relates to Plasma. The experiment in a line: Antiplatelet activity in human platelet-rich plasma assessed as inhibition of TRAP6 induced platelet activation by measuring reduction in ATP release at 10 uM preincubated for 20 mins followed by TRAP6 addition and measured after 10 mins by luciferin-based luminescence assay. The series is classed as functional, cell-free. Conditions: time 30.0 min. In short, it runs like this:
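Platelet activation measured as dense-granule ATP release by firefly luciferase bioluminescence. Compound-treated platelets were activated with MDA-MB-231 cells, thrombin or TRAP-6. TRAP-6-induced signal was set as 100%. Triplicate, mean ± SD.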

Series [3] concerns Plasma. The experiment in a line: Antiplatelet activity in […] assessed as inhibition of TRAP6-induced platelet aggregation at 0.1 to 10 uM by light transmission aggregometry. The series is classed as functional. Conditions: Homo sapiens, dose 0.1-10 µM.
For the next series, the system named is CCF-STTG1. Briefly: Cytotoxicity against human CCF-STTG1 cells assessed as reduction in cell viability at 100 uM incubated for 48 hrs by alamar blue assay relative to control. The series is classed as cell-based. As to conditions: ccf-sttg1, 48 h. Background: Resazurin is reduced to fluorescent resorufin, in cell work by metabolically active cells.
Series [4] concerns Plasma. Briefly: Antiplatelet activity in […] assessed as inhibition of MDA-MB-231-induced platelet aggregation at 100 nM by light transmission aggregometry. The series is classed as functional. Conditions: Homo sapiens.
In series [5] the target is T1, Coagulation factor XII (Homo sapiens) (UniProt P00748).
T1 sequence (whole entry): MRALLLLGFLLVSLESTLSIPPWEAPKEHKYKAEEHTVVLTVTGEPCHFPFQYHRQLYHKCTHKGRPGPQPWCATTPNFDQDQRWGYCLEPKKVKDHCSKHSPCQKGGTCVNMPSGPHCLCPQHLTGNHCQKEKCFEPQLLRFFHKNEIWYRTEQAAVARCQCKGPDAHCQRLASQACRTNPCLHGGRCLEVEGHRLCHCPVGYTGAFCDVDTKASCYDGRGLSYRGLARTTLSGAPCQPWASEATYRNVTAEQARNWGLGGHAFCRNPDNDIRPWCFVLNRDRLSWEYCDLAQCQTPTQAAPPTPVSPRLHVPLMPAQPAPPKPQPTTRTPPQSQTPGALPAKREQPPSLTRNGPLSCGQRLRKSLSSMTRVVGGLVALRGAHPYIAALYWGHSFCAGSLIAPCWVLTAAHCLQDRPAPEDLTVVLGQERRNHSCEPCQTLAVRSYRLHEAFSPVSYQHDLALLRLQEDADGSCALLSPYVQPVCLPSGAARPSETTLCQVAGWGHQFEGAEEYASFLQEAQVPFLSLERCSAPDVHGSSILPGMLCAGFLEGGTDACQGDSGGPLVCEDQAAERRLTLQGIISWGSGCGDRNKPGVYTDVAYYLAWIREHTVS
Briefly: Time dependent inhibition of human coagulation factor XIIA using Boc-Gln-Gly-Arg-AMC as fluorogenic substrate at 0.5 to 132 uM by fluorescence assay. As to conditions: dose 0.0005-132 µM, in the assay text read “0.5 nM to 132 uM” for “0.5 to 132 uM”. In short, it runs like this:
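Buffer: Tris-Cl pH 7.4 with NaCl, MgCl2, CaCl2, 0.1% BSA and 0.01% Triton X-100. Fluorescence (ex 355/em 460 nm) read kinetically every 87 s for up to 180 min. IC50 calculated at each time point and plotted against time.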

For `Nc1nc(-c2ccccn2)nn1C(=O)c1ccc2ccccc2c1`, the inhibition entry in the series with Plasma [1] and in the series with Plasma [2] was “Active” throughout. Also, the inhibition result with Plasma [3] and with Plasma [4] was “inactive” throughout. For the same molecule, the Activity in the series on CCF-STTG1 is given as 36%.
In the case of `Nc1nc(-c2ccccn2)nn1C(=O)c1cccc2ccccc12`, the TDI result in series [5] was “Active”.
